Test results: ChEMBL document CHEMBL2062481 (J Med Chem, 2012)

What was measured:
[1] = AUC (0 to 24 hrs) in C3H/HeN mouse plasma at 5 mg/kg, iv administered as single dose; type: ADME, organism-based; design: time < 24 hr, dose 5 mg/kg, route intravenous
Procedure, shortened: (§1)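 Female C3H/HeN mice (19–25 g) received a single tail-vein iv dose in 100 μL PBS. Blood and urine (10 μL) were sampled at 6 and 30 min and at 1, 2, 4, 6 and 8 h. Samples were methanol-precipitated, centrifuged and quantified by LC-MS. n = 4.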

[2] = 1-octanol-phosphate buffer distribution coefficient, log D of the compound at 1 uM after 2 hrs by shake flask method at pH 7.4; type: physicochemical
Procedure, shortened: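 Phosphate buffer (0.1 M, pH 7.4) and 1-octanol were mutually pre-saturated. Analyte at 1 μM in buffer was overlaid with octanol at two volume ratios chosen by lipophilicity class, three wells per ratio. Plates were shaken 2 h at 25 °C and centrifuged, and the aqueous phase was quantified by LC-MS. Results were accepted if the two ratio means agreed within 0.1 unit.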

[3] = AUC (0 to 24 hrs) in C3H/HeN mouse urine at 1 mg/kg, iv administered as single dose; type: ADME, organism-based; design: time < 24 hr, dose 1 mg/kg, route intravenous; procedure, shortened: as §1
[4] = AUC (0 to 24 hrs) in C3H/HeN mouse plasma at 1 mg/kg, iv administered as single dose; type: ADME, organism-based; design: time < 24 hr, dose 1 mg/kg, route intravenous; procedure, shortened: as §1
[5] = AUC (0 to 24 hrs) in C3H/HeN mouse plasma at 25 mg/kg, iv administered as single dose; type: ADME, organism-based; design: time < 24 hr, dose 25 mg/kg, route intravenous; procedure, shortened: as §1
[6] = AUC (0 to 24 hrs) in C3H/HeN mouse urine at 25 mg/kg, iv administered as single dose; type: ADME, organism-based; design: time < 24 hr, dose 25 mg/kg, route intravenous; procedure, shortened: as §1
[7] = AUC (0 to 24 hrs) in C3H/HeN mouse plasma at 0.05 mg/kg, iv administered as single dose; type: ADME, organism-based; design: time < 24 hr, dose 0.05 mg/kg, route intravenous; procedure, shortened: as §1
[8] = AUC (0 to 24 hrs) in C3H/HeN mouse urine at 0.05 mg/kg, iv administered as single dose; type: ADME, organism-based; design: time < 24 hr, dose 0.05 mg/kg, route intravenous; procedure, shortened: as §1

logD at 2 h, 1 µM [2] | SMILES | further results
1.8 | O=[N+]([O-])c1ccc2c(ccn2-c2ccc(O[C@H]3O[C@H](CO)[C@@H](O)[C@H](O)[C@@H]3O)c(Cl)c2)c1 | AUC(0-t) at 24 h [1]: 2300 ng·h/mL
2.8 | COC(=O)c1ccc2c(ccn2-c2ccc(O[C@H]3O[C@H](CO)[C@@H](O)[C@H](O)[C@@H]3O)c(Cl)c2)c1 | 
1.9 | O=[N+]([O-])c1ccc2c(c1)CCN2c1ccc(O[C@H]2O[C@H](CO)[C@@H](O)[C@H](O)[C@@H]2O)cc1 | AUC(0-t) at 24 h [3]: 586000 ng·h/mL; AUC(0-t) at 24 h [4]: 2200 ng·h/mL
3.4 | OC[C@H]1O[C@H](Oc2ccc(-n3ccc4cc(Cl)cnc43)cc2Cl)[C@@H](O)[C@@H](O)[C@@H]1O | 
2.7 | OC[C@H]1O[C@H](Oc2ccc(-n3ccc4c(OCc5ccccc5)cccc43)cc2Cl)[C@@H](O)[C@@H](O)[C@@H]1O | 
-0.8 | O=C(O)c1ccc(-c2ccc(O[C@H]3O[C@H](CO)[C@@H](O)[C@H](O)[C@@H]3O)c(Cl)c2)cc1 | 
3 | COc1ccc2c(ccn2-c2ccc(O[C@H]3O[C@H](CO)[C@@H](O)[C@H](O)[C@@H]3O)c(Cl)c2)c1 | 
1.6 | N#Cc1cnc2c(ccn2-c2ccc(O[C@H]3O[C@H](CO)[C@@H](O)[C@H](O)[C@@H]3O)c(Cl)c2)c1 | 
1.3 | Cn1cnc2cc(-c3ccc(O[C@H]4O[C@H](CO)[C@@H](O)[C@H](O)[C@@H]4O)c(Cl)c3)cnc21 | 
1.8 | OC[C@H]1O[C@H](Oc2ccc(-n3ccc4ccccc43)cc2Cl)[C@@H](O)[C@@H](O)[C@@H]1O | AUC(0-t) at 24 h [5]: 8200 ng·h/mL; AUC(0-t) at 24 h [6]: 19300 ng·h/mL
1.9 | O=[N+]([O-])c1ccc2c(c1)CCN2c1ccc(O[C@H]2O[C@H](CO)[C@@H](O)[C@H](O)[C@@H]2O)c(Cl)c1 | AUC(0-t) at 24 h [7]: 3500 ng·h/mL; AUC(0-t) at 24 h [8]: 33400 ng·h/mL
2.4 | OC[C@H]1O[C@H](Oc2ccc(-n3ccc4ccccc43)cc2F)[C@@H](O)[C@@H](O)[C@@H]1O | 
2.8 | OC[C@H]1O[C@H](Oc2ccc(N3CCc4ccccc43)cc2Cl)[C@@H](O)[C@@H](O)[C@@H]1O | 
1.9 | O=[N+]([O-])c1ccc2c(ccn2-c2ccc(O[C@H]3O[C@H](CO)[C@@H](O)[C@H](O)[C@@H]3O)c(F)c2)c1 | 
1.8 | CS(=O)(=O)Nc1ccc2c(ccn2-c2ccc(O[C@H]3O[C@H](CO)[C@@H](O)[C@H](O)[C@@H]3O)c(Cl)c2)c1 | 
1.1 | O=C(O)c1ccc2c(ccn2-c2ccc(O[C@H]3O[C@H](CO)[C@@H](O)[C@H](O)[C@@H]3O)c(Cl)c2)c1 | 
3.2 | OC[C@H]1O[C@H](Oc2ccc(-c3cnc4[nH]ccc4c3)cc2Cl)[C@@H](O)[C@@H](O)[C@@H]1O | 
2.3 | OC[C@H]1O[C@H](Oc2ccc(N3CCc4ccccc43)cc2)[C@@H](O)[C@@H](O)[C@@H]1O | 
